The source made the active and inactive calls. The calls are words filed in the database; no cut-off is given here.
What was measured:
Hepatitis C virus [1] = experiment: Inhibition of wild type recombinant C terminal His6-tagged HCV1b NS5B Cdelta21 RNA dependent RNA polymerase activity expressed in Escherichia coli JM109 (DE3) using poly rA/U12 template primer by liquid scintillation counting; parameters: species or system Hepatitis C virus subtype 1b; conditions: JM 109
Summary of the method: (§1)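 Radiometric RdRp assay with His6-tagged NS5BCΔ21 (wild type or P495L, M423T, M414T mutants) purified from E. coli JM109(DE3) by Ni-NTA. Template-primer poly rA/U12. Compounds diluted serially in DMSO. Started with 1.0 mM MnCl2, stopped with ice-cold 10% TCA plus 0.5 mM pyrophosphate. Incorporated UTP TCA-precipitated on GF-B filters and scintillation counted. Activity set relative to DMSO control. IC50 from nonlinear fit of 8–12 concentrations, duplicate, two independent experiments.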

Hepatitis C virus [2] = experiment: Ratio of IC50 for recombinant HCV1b NS5B Cdelta21 RNA dependent RNA polymerase M423T mutant TP2 binding site to IC50 for wild type recombinant C terminal His6-tagged HCV1b NS5B Cdelta21 RNA dependent RNA polymerase; parameters: species or system Hepatitis C virus subtype 1b
Hepatitis C virus [3] = experiment: Ratio of IC50 for recombinant HCV1b NS5B Cdelta21 RNA dependent RNA polymerase P495L mutant TP1 binding site to IC50 for wild type recombinant C terminal His6-tagged HCV1b NS5B Cdelta21 RNA dependent RNA polymerase; parameters: species or system Hepatitis C virus subtype 1b
Hepatitis C virus [4] = experiment: Inhibition of recombinant HCV1b NS5B Cdelta21 RNA dependent RNA polymerase M423T mutant TP2 binding site using poly rA/U12 template primer by liquid scintillation counting; parameters: species or system Hepatitis C virus subtype 1b; summary of the method: as §1
Hepatitis C virus [5] = experiment: Inhibition of recombinant HCV1b NS5B Cdelta21 RNA dependent RNA polymerase P495L mutant TP1 binding site using poly rA/U12 template primer by liquid scintillation counting; parameters: species or system Hepatitis C virus subtype 1b; summary of the method: as §1
BHK = experiment: Inhibition of intracellular HCV NS5B RNA dependent RNA polymerase activity expressed in BHK cells at 100 uM after 42 hrs by renilla luciferase reporter gene assay; format: cell-based; conditions: Hepacivirus hominis
Summary of the method: (§2)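 BHK-NS5B-FRLuc reporter cells (DMEM, 10% heat-inactivated FBS, G418 1 mg/mL, blasticidin 10 µg/mL, 37°C, 5% CO2) treated with 100 µM compound or matching 1% DMSO for 42 hr. Lysates read by dual luciferase. Viability taken as firefly signal versus DMSO. Polymerase inhibition taken as percent reduction of Renilla/firefly ratio versus DMSO. At least three independent experiments in duplicate.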

Hepatitis C virus [6] = experiment: Inhibition of wild type recombinant C terminal His6-tagged HCV1b NS5B Cdelta21 RNA dependent RNA polymerase activity expressed in Escherichia coli JM109 (DE3) at 100 uM using poly rA/U12 template primer by liquid scintillation counting; parameters: species or system Hepatitis C virus subtype 1b
Summary of the method: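 Radiometric RdRp assay with wild-type NS5BCΔ21 (genotype 1b), C-terminal His6, Ni-NTA purified from E. coli JM109(DE3); poly rA/U12 template-primer. Compounds from 10 mM DMSO stocks, single-point at 100 µM. Started with 1.0 mM MnCl2, stopped with ice-cold 10% TCA/0.5 mM pyrophosphate. Incorporated radioactive UTP TCA-precipitated on GF-B filters, scintillation-counted; activity relative to DMSO control set at 100%.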

Hepatitis C virus [7] = experiment: Inhibition of recombinant HCV1b NS5B Cdelta21 RNA dependent RNA polymerase M414T mutant PP1 binding site using poly rA/U12 template primer by liquid scintillation counting; parameters: species or system Hepatitis C virus subtype 1b; summary of the method: as §1
Hepatitis C virus [8] = experiment: Ratio of IC50 for recombinant HCV1b NS5B Cdelta21 RNA dependent RNA polymerase M414T mutant PP1 binding site to IC50 for wild type recombinant C terminal His6-tagged HCV1b NS5B Cdelta21 RNA dependent RNA polymerase; parameters: species or system Hepatitis C virus subtype 1b
[9] = Cytotoxicity against BHK cells assessed as cell viability by firefly luciferase reporter gene assay; format: cell-based, Mesocricetus auratus; conditions: hamster; summary of the method: as §2

| Compound | IC50 (Hepatitis C virus [1]) [µM] | Ratio IC50 (Hepatitis C virus [2]) | Ratio IC50 (Hepatitis C virus [3]) | IC50 (Hepatitis C virus [4]) [µM] | IC50 (Hepatitis C virus [5]) [µM] | inhibition (BHK) | inhibition at 100 µM (Hepatitis C virus [6]) [%] | IC50 (Hepatitis C virus [7]) [µM] | Ratio IC50 (Hepatitis C virus [8]) | CC50 [9] [µM] |
| --- | --- | --- | --- | --- | --- | --- | --- | --- | --- | --- |
| COc1cc(O)c2c(c1)oc(=O)c1c3cc(O)c(O)cc3oc21 [WEDELOLACTONE] | 34 | – | – | – | – | – | – | – | – | – |
| CC1CS(=O)(=O)N(c2ccc(S(=O)(=O)Nc3cccc4cccnc34)cc2)C1=O (stereo unspecified) | 36.7 | >4.5 | <=1.4 | > 250 | 43 | 40.5% | ≥ 50 | 36.1 | <=1.4 | > 100 |
| CCOC(=O)/C(C#N)=C\c1cn(CCC(=O)O)nc1-c1ccc(F)cc1 | 33 | >4.5 | <=1.4 | > 250 | 34.3 | 44.2% | ≥ 50 | 28.6 | <=1.4 | > 100 |
| Cc1cc(O)c(C(c2ccc(Cl)c(Cl)c2)c2c(O)cc(C)oc2=O)c(=O)o1 | 56.8 | >4.5 | <=1.4 | > 250 | 63.8 | inactive | ≥ 50 | 62.4 | <=1.4 | > 100 |
| O=C(O)c1ccc(Nc2nnc(-c3ccccc3)c(=O)[nH]2)cc1O | 46.2 | >4.5 | <=1.4 | > 250 | 40.6 | 45.1% | ≥ 50 | 52.1 | <=1.4 | > 100 |
| C/C(=N\Nc1ncnc2ccccc12)C(=O)O | 16 | 7.9 | <=1.4 | 127 | 14.2 | 62.4% | ≥ 50 | 22.9 | <=1.4 | > 100 |
| O=C(CCS(=O)(=O)c1ccccc1)N1CCN(C(=O)CCS(=O)(=O)c2ccccc2)CC1 | 33.1 | >4.5 | <=1.4 | > 250 | 33.5 | 42.1% | ≥ 50 | 37.8 | <=1.4 | > 100 |
| Cn1cc(C(=O)N2CCN(C(=O)c3ccc(F)cc3F)CC2)c2nn(-c3ccccc3)c(=O)c-2c1 | 39.5 | >4.5 | <=1.4 | > 250 | 41 | 43.3% | ≥ 50 | 44.8 | <=1.4 | > 100 |
| COc1cc(/C=N/Nc2ccccc2C(=O)O)cc(Br)c1O | 20.3 | 8.5 | <=1.4 | 172 | 19.2 | 57.8% | ≥ 50 | 23.7 | <=1.4 | > 100 |
